Values after ≈ are worked out from the molar mass of the structure shown.
Key:
[1] = Dissociation constant, pKa of the compound by dip probe absorption spectroscopy; format: physicochemical
[2] = Photostability of the compound assessed as compound degradation administered as solid irradiated with sun light and measured after 7 days by HPLC analysis
[3] = Photostability of the compound at pH 4.1 assessed as compound degradation administered as solution irradiated with sun light and measured after 7 days by HPLC analysis; format: physicochemical; settings: time 7 day, read-out: Drug degradation
How it was run: (§1)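 Compound in solution was kept for 7 days under "mild" light-stress conditions, with no pH adjustment. The pH listed for each compound is the solution's own intrinsic pH. Result is % degradation of parent.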

Cytochrome P450 2C9 = Cytochrome P450 2C9 (Homo sapiens, UniProt P11712); experiment: Inhibition of CYP2C9 in human liver microsomes using diclofenac as substrate preincubated with compound followed by NADPH addition by LC-MS/MS analysis; format: ADME, Microsome
Cytochrome P450 2C8 = molecular target: T1, Cytochrome P450 2C8 (Homo sapiens, UniProt P10632); experiment: Inhibition of CYP2C8 in human liver microsomes using amodiaquine as substrate preincubated with compound followed by NADPH addition by LC-MS/MS analysis; format: ADME, Microsome
T1 sequence (P10632 whole entry): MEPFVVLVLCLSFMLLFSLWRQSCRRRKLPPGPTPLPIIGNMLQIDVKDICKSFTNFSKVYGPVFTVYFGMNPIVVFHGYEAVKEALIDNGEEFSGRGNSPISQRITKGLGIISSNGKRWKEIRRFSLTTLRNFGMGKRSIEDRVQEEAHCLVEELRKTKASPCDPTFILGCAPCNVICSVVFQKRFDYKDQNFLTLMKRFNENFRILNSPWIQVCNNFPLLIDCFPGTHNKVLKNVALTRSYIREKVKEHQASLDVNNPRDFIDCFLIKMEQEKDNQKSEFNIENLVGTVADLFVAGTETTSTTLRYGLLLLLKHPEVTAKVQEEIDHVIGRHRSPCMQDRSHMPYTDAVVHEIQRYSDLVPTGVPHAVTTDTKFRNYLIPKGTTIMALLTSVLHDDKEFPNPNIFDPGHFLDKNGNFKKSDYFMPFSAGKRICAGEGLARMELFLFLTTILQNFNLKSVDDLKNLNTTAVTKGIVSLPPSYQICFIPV

Cytochrome P450 2D6 = Cytochrome P450 2D6 (Homo sapiens, UniProt P10635); experiment: Inhibition of CYP2D6 in human liver microsomes using dextromethorphan as substrate preincubated with compound followed by NADPH addition by LC-MS/MS analysis; format: ADME, Microsome
Cytochrome P450 2C19 = Cytochrome P450 2C19 (Homo sapiens, UniProt P33261); experiment: Inhibition of CYP2C19 in human liver microsomes using mephenytoin as substrate preincubated with compound followed by NADPH addition by LC-MS/MS analysis; format: ADME, Microsome
Cytochrome P450 3A4 = Cytochrome P450 3A4 (Homo sapiens, UniProt P08684); experiment: Inhibition of CYP3A4 in human liver microsomes using midazolam as substrate preincubated with compound followed by NADPH addition by LC-MS/MS analysis; format: ADME, Microsome
[4] = Stability of the compound at pH 7.4 assessed as half life measured after 24 hrs in presence of GSH by HPLC analysis; format: physicochemical; settings: solution with GSH
[5] = Hydrolytic stability of the compound in aqueous HCl assessed as compound decomposition measured after 3 days by HPLC analysis; format: physicochemical; settings: time 3 day, read-out: Drug degradation
How it was run: (§2)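 Compound was held for 3 days at 40 °C in 0.1 M HCl in water or in aqueous buffer at pH 7.4. Dissolution was confirmed by eye, and decomposition is reported as % loss of parent.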

[6] = Hydrolytic stability of the compound in aqueous buffer at pH 7.4 assessed as compound decomposition measured after 3 days by HPLC analysis; format: physicochemical; settings: time 3 day, read-out: Drug degradation; how it was run: as §2
[7] = Photostability of the compound assessed as compound degradation administered as aqueous solution irradiated with UV and measured after 24 hrs by HPLC analysis
[8] = Photostability of the compound at pH 8.6 assessed as compound degradation administered as solution irradiated with sun light and measured after 7 days by HPLC analysis; format: physicochemical; settings: time 7 day, read-out: Drug degradation; how it was run: as §1
[9] = Cytotoxicity against human HepG2 cells assessed as cell growth inhibition incubated for 24 hrs by MTT assay; format: toxicity, cell-based
How it was run: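 HepG2 human hepatoma cells were exposed to compound at concentrations up to 400 µM and viability was read by MTT. The result is given in µM.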

[10] = Lipophilicity, logP of the compound; format: physicochemical; settings: octanol/water
[11] = Permeability of the compound at pH 7.4 by PAMPA assay; format: ADME; settings: read-out: permeability
[12] = Aqueous solubility of the compound at pH 2.2 incubated for 24 hrs under shaking condition by LC-UV analysis; format: physicochemical; settings: aqueous medium
How it was run: (§3)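 The highest concentration tested was 250 μM, so results are capped at that level. Values are reported in µg/ml.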

[13] = Aqueous solubility of the compound at pH 4.5 incubated for 24 hrs under shaking condition by LC-UV analysis; format: physicochemical; settings: aqueous medium; how it was run: as §3
[14] = Aqueous solubility of the compound at pH 6.8 incubated for 24 hrs under shaking condition by LC-UV analysis; format: physicochemical; settings: aqueous medium; how it was run: as §3
[15] = Metabolic stability in human liver microsomes assessed as hepatic blood flow at 1 uM preincubated with compound followed by NADPH addition by LC-MS/MS analysis; format: ADME, Microsome; settings: read-out: QH
[16] = Octanol-water partition coefficient, logD of the compound at pH 2 by HPLC analysis; format: physicochemical
[17] = Octanol-water partition coefficient, logD of the compound at pH 11 by HPLC analysis; format: physicochemical; settings: read-out: logD
[18] = Photostability of the compound at pH 7.2 assessed as compound degradation administered as solution irradiated with sun light and measured after 7 days by HPLC analysis; format: physicochemical; settings: time 7 day, read-out: Drug degradation; how it was run: as §1
[19] = Photostability of the compound at pH 5.3 assessed as compound degradation administered as solution irradiated with sun light and measured after 7 days by HPLC analysis; format: physicochemical; settings: time 7 day, read-out: Drug degradation; how it was run: as §1
[20] = Photostability of the compound at pH 5.8 assessed as compound degradation administered as solution irradiated with sun light and measured after 7 days by HPLC analysis; format: physicochemical; settings: time 7 day, read-out: Drug degradation; how it was run: as §1
[21] = Photostability of the compound at pH 8.7 assessed as compound degradation administered as solution irradiated with sun light and measured after 7 days by HPLC analysis; format: physicochemical; settings: time 7 day, read-out: Drug degradation; how it was run: as §1
[22] = Photostability of the compound at pH 4.0 assessed as compound degradation administered as solution irradiated with sun light and measured after 7 days by HPLC analysis; format: physicochemical; settings: time 7 day, read-out: Drug degradation; how it was run: as §1
[23] = Photostability of the compound at pH 7.1 assessed as compound degradation administered as solution irradiated with sun light and measured after 7 days by HPLC analysis; format: physicochemical; settings: time 7 day, read-out: Drug degradation; how it was run: as §1

Chain of Cytochrome P450 2C19 (P33261 whole entry): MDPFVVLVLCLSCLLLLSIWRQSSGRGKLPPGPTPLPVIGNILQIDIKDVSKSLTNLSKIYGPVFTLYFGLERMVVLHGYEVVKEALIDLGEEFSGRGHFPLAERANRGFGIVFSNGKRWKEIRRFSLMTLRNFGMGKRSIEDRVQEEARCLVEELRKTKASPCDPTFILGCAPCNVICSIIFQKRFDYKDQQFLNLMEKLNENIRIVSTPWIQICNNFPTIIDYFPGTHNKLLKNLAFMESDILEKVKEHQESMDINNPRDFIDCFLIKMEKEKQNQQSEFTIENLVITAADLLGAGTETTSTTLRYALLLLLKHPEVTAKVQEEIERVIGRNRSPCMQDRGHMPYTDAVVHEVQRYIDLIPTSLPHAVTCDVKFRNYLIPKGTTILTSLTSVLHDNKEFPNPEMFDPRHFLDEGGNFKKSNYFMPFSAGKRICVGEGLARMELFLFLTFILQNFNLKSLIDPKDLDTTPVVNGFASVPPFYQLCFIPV
Chain of Cytochrome P450 3A4 (P08684 whole entry): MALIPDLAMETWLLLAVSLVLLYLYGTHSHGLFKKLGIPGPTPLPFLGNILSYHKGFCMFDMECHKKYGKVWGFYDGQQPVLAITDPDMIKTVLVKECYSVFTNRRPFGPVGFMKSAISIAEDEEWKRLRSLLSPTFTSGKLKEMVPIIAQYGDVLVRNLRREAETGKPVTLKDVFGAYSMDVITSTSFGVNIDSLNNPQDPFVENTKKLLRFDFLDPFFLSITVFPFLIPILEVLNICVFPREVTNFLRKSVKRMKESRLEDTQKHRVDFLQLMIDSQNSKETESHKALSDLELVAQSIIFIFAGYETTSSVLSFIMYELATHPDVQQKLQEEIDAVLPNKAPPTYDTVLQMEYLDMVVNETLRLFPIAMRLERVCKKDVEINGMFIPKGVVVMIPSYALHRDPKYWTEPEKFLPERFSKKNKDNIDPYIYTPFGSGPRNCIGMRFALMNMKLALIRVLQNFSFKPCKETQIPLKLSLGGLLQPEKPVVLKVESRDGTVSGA
Chain of Cytochrome P450 2D6 (P10635 whole entry): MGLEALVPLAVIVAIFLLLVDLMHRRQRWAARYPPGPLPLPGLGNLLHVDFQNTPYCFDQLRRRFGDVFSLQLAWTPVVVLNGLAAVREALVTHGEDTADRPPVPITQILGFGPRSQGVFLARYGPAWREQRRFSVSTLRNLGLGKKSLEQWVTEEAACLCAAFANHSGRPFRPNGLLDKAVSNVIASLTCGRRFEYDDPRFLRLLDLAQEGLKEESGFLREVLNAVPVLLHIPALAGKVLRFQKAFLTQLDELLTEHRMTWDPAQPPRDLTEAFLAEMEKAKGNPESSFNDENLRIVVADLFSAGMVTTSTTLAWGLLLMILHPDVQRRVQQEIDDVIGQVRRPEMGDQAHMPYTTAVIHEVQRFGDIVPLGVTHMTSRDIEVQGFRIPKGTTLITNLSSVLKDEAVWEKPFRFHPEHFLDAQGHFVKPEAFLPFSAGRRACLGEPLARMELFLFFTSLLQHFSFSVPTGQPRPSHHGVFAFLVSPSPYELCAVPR
Chain of Cytochrome P450 2C9 (P11712 whole entry): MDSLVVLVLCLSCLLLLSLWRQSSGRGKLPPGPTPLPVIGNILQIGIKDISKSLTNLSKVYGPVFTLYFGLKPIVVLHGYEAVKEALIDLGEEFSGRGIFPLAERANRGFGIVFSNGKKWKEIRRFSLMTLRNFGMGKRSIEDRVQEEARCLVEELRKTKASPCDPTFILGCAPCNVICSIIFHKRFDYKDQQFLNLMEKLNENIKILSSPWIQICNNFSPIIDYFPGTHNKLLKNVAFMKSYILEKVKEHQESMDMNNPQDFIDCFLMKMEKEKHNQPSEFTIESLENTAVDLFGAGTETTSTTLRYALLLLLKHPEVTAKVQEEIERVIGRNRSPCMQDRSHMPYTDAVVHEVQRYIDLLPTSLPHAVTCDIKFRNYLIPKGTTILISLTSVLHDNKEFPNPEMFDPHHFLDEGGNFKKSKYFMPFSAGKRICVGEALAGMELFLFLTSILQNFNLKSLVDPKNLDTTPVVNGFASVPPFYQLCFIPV

Row | SMILES | degraded at 168 h [2] [%] | IC50 (Cytochrome P450 2C9) [µM] | IC50 (Cytochrome P450 2C8) [µM] | IC50 (Cytochrome P450 2D6) [µM] | IC50 (Cytochrome P450 2C19) [µM] | IC50 (Cytochrome P450 3A4) [µM] | half-life [4] [days] | degraded at 72 h [5] [%] | degraded at 72 h [6] [%] | Papp [11] [×10⁻⁶ cm/s] | solubility thermodynamic at 24 h [12] [µg/mL] | solubility thermodynamic at 24 h [13] [µg/mL] | solubility thermodynamic at 24 h [14] [µg/mL] | hepatic extraction ratio at 1 µM [15] | logD [17] | logP ([10]; read-out: logP) | logD ([16]; read-out: logD) | further results
1 | O=C(O)c1ccc2ccc(C(=O)c3ccccc3)c-2cc1 | < 0.5 | > 50 | > 50 | > 50 | > 50 | > 50 | > 41.7 |  |  |  |  |  |  |  |  |  |  | pKa [1]: 3.2; degraded at 168 h [3]: < 0.5%
2 | CN(C)C(=O)c1ccc2cccccc1-2 | < 0.5 | > 50 | > 50 | > 50 | > 50 | > 50 | > 41.7 | < 0.5 | < 0.5 | 7.6 | > 43 | > 44 | > 40 | 0.67 | 1.6 |  |  | degraded at 24 h [7]: 100%; degraded at 168 h [8]: 3%; EC50 at 24 h [9]: > 400 µM; logP [10]: 1.6; logD [16]: 2.1
3 | CN1CCN(C(=O)c2ccc3ccc(C(=O)c4ccccc4)c-3cc2)CC1 | < 0.5 | 39 | > 50 | > 50 | > 50 | > 50 |  |  |  | 8.4 | > 90 | 67 (≈ 187 µM) | > 73 | 0.48 | 1.2 | 3 | 1.2 | degraded at 168 h [18]: < 0.5%
4 | CN(C)C(=O)Cc1ccc2cccc-2cc1 | < 0.5 |  |  |  |  |  | > 41.7 | 2 | < 0.5 | 8.7 | > 44 | > 45 | > 43 | 0.27 | 2.2 | 2.2 | 2.5 | degraded at 168 h [19]: 12%
5 | O=C(NCCO)c1ccc2ccc(C(=O)c3ccccc3)c-2cc1 | < 0.5 | > 50 | > 50 | > 50 | > 50 | > 50 |  |  |  | 1.8 | 14 (≈ 43.8 µM) | 6 (≈ 18.8 µM) | 4 (≈ 12.5 µM) | < 0.23 | 2.2 | 2.2 | 2.3 | degraded at 168 h [20]: < 0.5%
6 | c1cc2ccc(CN3CCCCC3)ccc-2c1 | < 0.5 | > 50 | > 50 | 17 | 2.3 | > 50 |  |  |  | 3.4 | > 56 |  | 31 (≈ 138 µM) | 0.75 | > 5.5 | > 5.5 | 0.8 | degraded at 168 h [21]: 3.5%
7 | O=C(O)c1ccc2cccc-2cc1 | < 0.5 |  |  |  |  |  | > 41.7 | 1.5 | < 0.5 |  |  |  |  |  |  |  |  | pKa [1]: 3.5; degraded at 168 h [22]: < 0.5%
8 | O=C(Cn1ccccc1=O)Nc1cc2cccccc-2c1 | < 0.5 |  |  |  |  |  | > 41.7 | 3.5 | < 0.5 | 3.7 | 4 (≈ 14.4 µM) | 2 (≈ 7.19 µM) | 2 (≈ 7.19 µM) | < 0.23 | 1.7 | 1.7 | 2 | degraded at 168 h [23]: 85%

Reference: ChEMBL document CHEMBL5120825, “The azulene scaffold from a medicinal chemist's perspective: Physicochemical and in vitro parameters relevant for drug discovery” (Eur J Med Chem, 2022)
